Reference: ChEMBL document CHEMBL4373708 (J Med Chem, 2019)
Blank lines part the entries; values can stand above or below the compound they belong to. Active and inactive are the calls of the source. No cut-off for these calls is given here.

Assays:
[1] = Cmax in mouse at 5 mg/kg, ip by LC-MS analysis; format: ADME, organism-based; design: dose 5 mg/kg, route intraperitoneal; conditions: in vivo
In short: (§1)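 Single intraperitoneal or oral dose in mice at 5 mg/kg (vehicle: saline with 5% DMSO and 10% Kolliphor HS 15) or 10 mg/kg (vehicle: PBS with 5% DMSO and 20% (2-hydroxypropyl)-β-cyclodextrin). Blood taken by retroorbital puncture at set times, serum separated by centrifugation at 4000 g for 20 min at 24 °C, compound quantified by LC/MS.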

[2] = system: Mus musculus; assay: Anti-absorptive activity in loperamide-induced CD-1 mouse model of constipation assessed as improvement in stool water content at 5 mg/kg, po administered via gavage for 1 hr prior to loperamide challenge and measured after 3 hrs; format: functional, organism-based
In short: (§2)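 Female CD1 mice aged 8–10 weeks were gavaged with 5 mg/kg compound or vehicle 1 h before ip loperamide (0.3 mg/kg in 5% ethanol/PBS). Mice were kept singly in metabolic cages and stool collected for 3 h. Total weight and pellet number were recorded; water content = (wet−dry)/wet after drying at 80 °C for 24 h. Mean ± S.E.M., 4-6 mice per group.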

[3] = AUC in mouse at 5 mg/kg, ip by LC-MS analysis; format: ADME, organism-based; conditions: in vivo; in short: as §1
[4] = molecular target: T1, Chloride anion exchanger (Mus musculus, UniProt Q9WVC8)
T1 sequence (Q9WVC8 whole entry): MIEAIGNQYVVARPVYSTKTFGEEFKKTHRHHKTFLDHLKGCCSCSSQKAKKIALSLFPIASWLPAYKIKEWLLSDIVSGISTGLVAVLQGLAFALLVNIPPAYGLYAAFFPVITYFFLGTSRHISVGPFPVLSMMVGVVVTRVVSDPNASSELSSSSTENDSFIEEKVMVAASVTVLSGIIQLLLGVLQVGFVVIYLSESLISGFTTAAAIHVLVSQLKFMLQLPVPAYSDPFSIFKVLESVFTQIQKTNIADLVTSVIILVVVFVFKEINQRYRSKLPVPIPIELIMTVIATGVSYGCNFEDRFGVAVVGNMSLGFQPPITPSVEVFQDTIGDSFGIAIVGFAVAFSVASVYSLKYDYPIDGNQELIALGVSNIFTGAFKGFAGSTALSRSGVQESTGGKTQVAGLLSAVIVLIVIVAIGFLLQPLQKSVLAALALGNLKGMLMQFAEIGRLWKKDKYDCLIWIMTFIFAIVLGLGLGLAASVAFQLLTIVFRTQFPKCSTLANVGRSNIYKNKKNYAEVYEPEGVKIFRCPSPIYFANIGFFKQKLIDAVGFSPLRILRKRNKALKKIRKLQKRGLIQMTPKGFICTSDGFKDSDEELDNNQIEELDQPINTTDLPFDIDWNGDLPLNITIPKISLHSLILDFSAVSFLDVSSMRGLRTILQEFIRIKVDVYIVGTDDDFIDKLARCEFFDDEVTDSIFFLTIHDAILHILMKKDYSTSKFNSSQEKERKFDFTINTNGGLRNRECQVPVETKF

[5] = Tmax in mouse at 5 mg/kg, po by LC-MS analysis; format: ADME, organism-based; conditions: in vivo; in short: as §1
[6] = Cmax in mouse at 5 mg/kg, po by LC-MS analysis; format: ADME, organism-based; design: dose 5 mg/kg, route oral; conditions: in vivo; in short: as §1
[7] = AUC in mouse at 5 mg/kg, po by LC-MS analysis; format: ADME, organism-based; conditions: in vivo; in short: as §1
[8] = system: Mus musculus; assay: Anti-absorptive activity in loperamide-induced CD-1 mouse model of constipation assessed as improvement in stool weight at 5 mg/kg, po administered via gavage for 1 hr prior to loperamide challenge and measured after 3 hrs; format: functional, organism-based; in short: as §2
[9] = Tmax in mouse at 5 mg/kg, ip by LC-MS analysis; format: ADME, organism-based; conditions: in vivo; in short: as §1
[10] = system: Mus musculus; assay: Anti-absorptive activity in loperamide-induced CD-1 mouse model of constipation assessed as improvement in fecal pellet number at 5 mg/kg, po administered via gavage for 1 hr prior to loperamide challenge and measured after 3 hrs; format: functional, organism-based; in short: as §2
[11] = Drug uptake in mouse serum at 5 mg/kg, po or ip measured after 16 hrs by LC-MS analysis; format: ADME, organism-based; conditions: in vivo; in short: as §1
[12] = Tmax in mouse at 10 mg/kg, po by LC-MS analysis; format: ADME, organism-based; conditions: in vivo; in short: as §1
[13] = AUC in mouse at 10 mg/kg, po by LC-MS analysis; format: ADME, organism-based; conditions: in vivo; in short: as §1
[14] = Drug level in mouse serum at 10 mg/kg, po or ip measured after 72 hrs by LC-MS analysis; format: ADME, organism-based; conditions: read-out: Drug uptake; in short: as §1
[15] = Cmax in mouse at 10 mg/kg, po by LC-MS analysis; format: ADME, organism-based; design: dose 10 mg/kg, route oral; conditions: in vivo; in short: as §1
[16] = AUC in mouse at 10 mg/kg, ip by LC-MS analysis; format: ADME, organism-based; conditions: in vivo; in short: as §1
[17] = Cmax in mouse at 10 mg/kg, ip by LC-MS analysis; format: ADME, organism-based; design: dose 10 mg/kg, route intraperitoneal; conditions: in vivo; in short: as §1
[18] = system: Mus musculus; assay: Anti-absorptive activity in loperamide-induced CD-1 mouse model of constipation assessed as improvement in fecal pellet number at 3 mg/kg, po administered via gavage for 1 hr prior to loperamide challenge and measured after 3 hrs; format: functional, organism-based
In short: (§3)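 Mice were held singly in metabolic cages with food and water. Stool was collected 3 h for weight and pellet count; water content = (wet−dry)/wet after drying 24 h at 80 °C. 5-8 mice/group, one-way ANOVA with Newman-Keuls.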

[19] = system: Mus musculus; assay: Anti-absorptive activity in loperamide-induced CD-1 mouse model of constipation assessed as stool hydration at 1 mg/kg, po administered via gavage for 1 hr prior to loperamide challenge and measured after 3 hrs relative to control; format: functional; in short: as §3
[20] = Toxicity in CD-1 mouse assessed as effect on stool water content at 10 mg/kg, po administered via gavage for 1 hr; format: organism-based; conditions: in vivo
In short: (§4)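 Female CD1 mice aged 8–10 weeks without loperamide: 10 mg/kg compound or vehicle (PBS with 5% DMSO and 20% (2-hydroxypropyl)-β-cyclodextrin) by gavage, 1 h before ip injection of loperamide vehicle (5% ethanol in PBS). Mice were caged singly in metabolic cages and stool collected 3 h for weight, pellet count and water content (dried 80 °C, 24 h).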

[21] = system: Mus musculus; assay: Anti-absorptive activity in loperamide-induced CD-1 mouse model of constipation assessed as improvement in stool water content at 3 mg/kg, po administered via gavage for 1 hr prior to loperamide challenge and measured after 3 hrs; format: functional, organism-based; in short: as §3
[22] = system: Mus musculus; assay: Anti-absorptive activity in loperamide-induced CD-1 mouse model of constipation assessed as improvement in stool weight at 3 mg/kg, po administered via gavage for 1 hr prior to loperamide challenge and measured after 3 hrs; format: functional, organism-based; in short: as §3
[23] = Tmax in mouse at 10 mg/kg, ip by LC-MS analysis; format: ADME, organism-based; conditions: in vivo; in short: as §1
[24] = Toxicity in CD-1 mouse assessed as effect on fecal pellet number at 10 mg/kg, po administered via gavage for 1 hr; format: organism-based; conditions: in vivo; in short: as §4
[25] = Toxicity in CD-1 mouse assessed as effect on stool weight at 10 mg/kg, po administered via gavage for 1 hr; format: organism-based; conditions: in vivo; in short: as §4

Cmax [1]: 70.2 µM
AUC [3]: 418 µM·h
IC50 [4]: 0.023 µM
Tmax [5]: 48 min
Cmax [6]: 12.9 µM
AUC [7]: 69 µM·h
Tmax [9]: 48 min
Drug uptake [11]: Active
Structure (SMILES): Cc1c(CC(=O)O)c(=O)oc2c(C)c(OCc3cccc(C(F)(F)F)c3)ccc12
Activity [2]: Active
Activity [8]: Active
Activity [10]: Active

Tmax [12]: 390 min
AUC [13]: 130 µM·h
concentration at 72 h [14]: 1 µM
Cmax [15]: 4.7 µM
AUC [16]: 331 µM·h
IC50 [4]: 0.035 µM
Cmax [17]: 29.1 µM
Tmax [23]: 30 min
Structure (SMILES): Cc1c(CC(=O)O)c(=O)oc2c(C)c(OCc3cccc(I)c3)ccc12
Activity [18]: Active
Activity [19]: >50%
Activity [20]: Non-Toxic
Activity [21]: Active
Activity [22]: Active
Activity [24]: Non-Toxic
Activity [25]: Non-Toxic
